The values below come from ChEMBL document CHEMBL2396525, “Synthesis and anti-HCMV activity of 1-[ω-(phenoxy)alkyl]uracil derivatives and analogues thereof” (Bioorg Med Chem, 2013).

One series relates to Punta Toro virus. The experiment in a line: Antiviral activity against Punta Toro virus. In kind it is functional, organism-based. The essentials: (§1)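 Confluent HEL, Vero, HeLa or MDCK cell cultures were inoculated with 100 CCID50 of virus alongside varying compound concentrations. Cytopathicity was scored when it reached completion in untreated virus controls. EC50 is the concentration that reduces virus-induced cytopathogenicity by 50%.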

The subject of series [1] is Human betaherpesvirus 5. The experiment in a line: Antiviral actiivty against Human herpesvirus 5 Davis infected in HEL assessed as reduction of virus-induced plaque formation. In kind it is functional, organism-based. The conditions noted are these: Human betaherpesvirus 5, Davis. The method in brief:
(§2)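 HCMV strains AD-169 and Davis were tested on confluent human embryonic lung fibroblast monolayers infected with 100 PFU in the presence of serial compound concentrations. Plaques were counted once formation was complete in untreated infected controls. EC50 is the concentration that cuts plaque formation by 50%.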

Series [2] relates to Human alphaherpesvirus 3. Kind of series: Antiviral activity against Varicella-zoster virus YS. The series is classed as functional, organism-based. The method in brief: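 VZV was assayed by plaque formation. Confluent cell cultures received 10 or 100 PFU with varying compound concentrations, and plaques were recorded once complete in untreated infected controls. EC50 is the concentration that reduces plaque formation by 50%.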

Another series concerns Human respirovirus 3. The experiment in a line: Antiviral activity against Parainfluenza virus 3. The series is classed as functional, organism-based. The method in brief: as §1
In series [3] the test system is Mammalian orthoreovirus 1. Kind of series: Antiviral activity against Reovirus-1. The series is classed as functional, organism-based. The method in brief: as §1
The test system of series [4] is Vesicular stomatitis virus. The experiment in a line: Antiviral activity against Vesicular stomatitis virus. In kind it is functional, organism-based.
In series [5] the test system is Human alphaherpesvirus 1. The experiment in a line: Antiviral activity against thymidine kinase deficient acyclovir-resistant Herpes simplex virus type 1 KOS. In kind it is functional, organism-based.
For the next series, the system named is Vaccinia virus. The experiment in a line: Antiviral activity against Vaccinia virus Lederle. The series is classed as functional, organism-based. The conditions noted are these: Orthopoxvirus vaccinia.
In series [6] the test system is Human alphaherpesvirus 1. The experiment in a line: Antiviral activity against Herpes simplex virus type 1 KOS. In kind it is functional, organism-based. The method in brief: as §1
For series [7], the system named is Human immunodeficiency virus 2. Kind of series: Antiviral activity against HIV2 ROD infected in human CEM cells assessed as inhibition of virus-induced giant cell formation after 4 to 5 days. The series is classed as functional, organism-based. The settings on record: ISOLATE ROD, CCRF-CEM. The method in brief:
(§3)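 CEM cells at about 3 × 10^5 cells/mL were infected with 100 CCID50 of HIV per mL, with compound dilutions present. They were incubated 4–5 days at 37 °C in humidified CO2, and syncytia were scored microscopically. EC50 is the concentration that inhibits giant cell formation by 50%.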

The nature of series [8]: Cytotoxicity against HEL assessed as minimum cytotoxic concentration required to cause microscopically detectable alteration in cell morphology. The conditions noted are these: human, HEL cells. The series is classed as cell-based.
Series [9] relates to Influenza A virus. The experiment in a line: Antiviral activity against Influenza virus A virus H1N1. The series is classed as functional, organism-based. The essentials:
(§4)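 The assay was a cell-based cytopathicity inhibition test on confluent monolayers with serial compound dilutions. EC50 was the concentration that reduced virus-induced cytopathicity by 50%.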

The test system of another series is Coxsackievirus B4. The experiment in a line: Antiviral activity against Coxsackie B4 virus. In kind it is functional, organism-based. The method in brief:
as §1

Another series relates to Feline coronavirus. Kind of series: Antiviral activity against Feline coronavirus. In kind it is functional, organism-based.
For series [10], the system named is Human alphaherpesvirus 3. The experiment in a line: Antiviral activity against Varicella-zoster virus OKA. The series is classed as functional. The settings on record: strain Oka vaccine. The method in brief:
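Confluent cell monolayers were infected with 10 or 100 PFU of VZV in the presence of serial compound dilutions. Plaque formation was recorded once untreated infected controls reached completion. EC50 was the concentration that reduced plaque formation by 50%.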

Series [11] has as its system Human immunodeficiency virus 1. Kind of series: Antiviral activity against HIV1 3B infected in human CEM cells assessed as inhibition of virus-induced giant cell formation after 4 to 5 days. The series is classed as functional, organism-based. The conditions noted are these: CCRF-CEM. The method in brief: as §3
The subject of the next series is Influenza B virus. The experiment in a line: Antiviral activity against Influenza B virus. The series is classed as functional, organism-based. The essentials: as §4
Series [12] relates to Respiratory syncytial virus. Kind of series: Antiviral activity against Respiratory syncytial virus Long. The series is classed as functional, organism-based. The method in brief: as §1
Series [13] concerns Human alphaherpesvirus 2. Kind of series: Antiviral activity against Herpes simplex virus type 2 Lyons. In kind it is functional, organism-based. The method in brief: as §1
In the next series the test system is Sindbis virus. The experiment in a line: Antiviral activity against Sindbis virus. In kind it is functional, organism-based. The method in brief:
as §1

Series [14] deals with Human alphaherpesvirus 2. Kind of series: Antiviral activity against Herpes simplex virus type 2 G. In kind it is functional, organism-based. The conditions noted are these: strain G. The essentials:
as §1

Series [15] deals with Influenza A virus. The experiment in a line: Antiviral activity against Influenza virus A virus H3N2. The series is classed as functional, organism-based. The method in brief: as §4
For series [16], the system named is Human betaherpesvirus 5. The experiment in a line: Antiviral actiivty against Human herpesvirus 5 AD169 infected in HEL assessed as reduction of virus-induced plaque formation. In kind it is functional, organism-based. The conditions noted are these: Human betaherpesvirus 5, AD169. The method in brief:
as §2

A further series concerns HEL. The experiment in a line: Cytotoxicity against HEL. In kind it is cell-based. The conditions noted are these: human.

Active and inactive are the calls of the source. No cut-off for these calls is given here.

With `O=c1ccn(CCCCCOc2ccc(-c3ccccc3)cc2)c(=O)[nH]1`, the outcome (in the series on Punta Toro virus; in the series with Human alphaherpesvirus 3 [2]; in the series on Human respirovirus 3; in [3]; in series [4]; in the series with Human alphaherpesvirus 1 [5]) was inactive. In addition, the result (in the series with Vaccinia virus; in the series with Human alphaherpesvirus 1 [6]; in [7]; in the series on Influenza A virus [9]; with Coxsackievirus B4; in the series on Feline coronavirus) was inactive. In addition, the result (with Human alphaherpesvirus 3 [10]; in series [11]; in the series on Influenza B virus; in series [12]; with Human alphaherpesvirus 2 [13]; with Sindbis virus) was inactive. Moreover, the outcome in the series on Human alphaherpesvirus 2 [14] and in the series with Influenza A virus [15] was inactive. Besides, the results for the half-maximal effective concentration (EC50) in the series with Human betaherpesvirus 5 [1] and in the series with Human betaherpesvirus 5 [16] were 54 µM and > 20 µM, respectively. Besides, in [8], the MCC came out at 100 µM.
Regarding `O=c1ccn(CCCCCOc2ccc(Cl)cc2)c(=O)[nH]1`, the outcome (in the series on Punta Toro virus; in the series on Human alphaherpesvirus 3 [2]; in the series on Human respirovirus 3; in series [3]; in series [4]; in the series on Human alphaherpesvirus 1 [5]) was inactive. In addition, the outcome (with Vaccinia virus; in the series with Human alphaherpesvirus 1 [6]; in series [7]; in the series on Influenza A virus [9]; in the series with Coxsackievirus B4; in the series with Feline coronavirus) was inactive. For the same compound, the outcome (with Human alphaherpesvirus 3 [10]; in series [11]; in the series on Influenza B virus; in series [12]; in the series with Human alphaherpesvirus 2 [13]; in the series on Sindbis virus) was inactive. Besides, the outcome with Human alphaherpesvirus 2 [14] and in the series on Influenza A virus [15] was inactive. Besides, the EC50 in the series on Human betaherpesvirus 5 [1] and with Human betaherpesvirus 5 [16] was > 100 µM each time. The MCC in series [8] is > 100 µM.
Turning to `O=C(O)c1ccc(OCCCCCn2ccc(=O)[nH]c2=O)cc1`, the result (in the series with Punta Toro virus; in the series with Human alphaherpesvirus 3 [2]; with Human respirovirus 3; in [3]; in [4]; in the series on Human alphaherpesvirus 1 [5]) was inactive. In addition, the result (with Vaccinia virus; in the series on Human alphaherpesvirus 1 [6]; in [7]; in the series with Influenza A virus [9]; with Coxsackievirus B4; in the series on Feline coronavirus) was inactive. The result (in the series with Human alphaherpesvirus 3 [10]; in [11]; with Influenza B virus; in series [12]; in the series on Human alphaherpesvirus 2 [13]; with Sindbis virus) was inactive. Moreover, the result in the series on Human alphaherpesvirus 2 [14] and with Influenza A virus [15] was inactive. Further, the EC50 in the series with Human betaherpesvirus 5 [1] and in the series on Human betaherpesvirus 5 [16] was > 100 µM throughout. Further, the MCC in series [8] is > 100 µM.
For the compound `O=c1ccn(CCCCCOc2ccc([N+](=O)[O-])cc2)c(=O)[nH]1`, the result (in the series on Punta Toro virus; in the series on Human alphaherpesvirus 3 [2]; with Human respirovirus 3; in series [3]; in [4]; with Human alphaherpesvirus 1 [5]) was inactive. The result (in the series with Vaccinia virus; in the series with Human alphaherpesvirus 1 [6]; in series [7]; with Influenza A virus [9]; in the series with Coxsackievirus B4; with Feline coronavirus) was inactive. Further, the result (in the series on Human alphaherpesvirus 3 [10]; in series [11]; in the series with Influenza B virus; in series [12]; in the series with Human alphaherpesvirus 2 [13]; in the series on Sindbis virus) was inactive. Moreover, the result in the series on Human alphaherpesvirus 2 [14] and in the series on Influenza A virus [15] was inactive. For the same compound, the EC50 with Human betaherpesvirus 5 [1] and in the series on Human betaherpesvirus 5 [16] was > 4 µM in each case. Moreover, the MCC in series [8] was found to be 20 µM.
As for `O=c1ccn(CCCCCCOc2ccc(Br)cc2)c(=O)[nH]1`, the result (with Punta Toro virus; in the series on Human alphaherpesvirus 3 [2]; with Human respirovirus 3; in [3]; in series [4]; in the series with Human alphaherpesvirus 1 [5]) was inactive. Further, the outcome (with Vaccinia virus; with Human alphaherpesvirus 1 [6]; in series [7]; in the series on Influenza A virus [9]; in the series on Coxsackievirus B4; in the series with Feline coronavirus) was inactive. The outcome (with Human alphaherpesvirus 3 [10]; in series [11]; in the series with Influenza B virus; in series [12]; with Human alphaherpesvirus 2 [13]; in the series with Sindbis virus) was inactive. Also, the outcome with Human alphaherpesvirus 2 [14] and in the series with Influenza A virus [15] was inactive. Moreover, the EC50 with Human betaherpesvirus 5 [1] and in the series on Human betaherpesvirus 5 [16] was > 4 µM each time. Moreover, the MCC in [8] amounted to 20 µM.
For `Nc1ccn(C[C@@H](CO)OCP(=O)(O)O)c(=O)n1` [CIDOFOVIR], the EC50 in the series on Human betaherpesvirus 5 [1] was determined as 1.1 µM; with Human betaherpesvirus 5 [16], 1.3 µM. The MCC in [8] was found to be 317 µM. In the series with HEL, this compound yielded a CC50 of 161 µM.
Turning to `O=c1ccn(CCCOc2ccc(Br)cc2)c(=O)[nH]1`, the result (with Punta Toro virus; in the series with Human alphaherpesvirus 3 [2]; in the series on Human respirovirus 3; in [3]; in [4]; with Human alphaherpesvirus 1 [5]) was inactive. For the same compound, the outcome (with Vaccinia virus; with Human alphaherpesvirus 1 [6]; in series [7]; with Influenza A virus [9]; in the series on Coxsackievirus B4; with Feline coronavirus) was inactive. Moreover, the result (in the series with Human alphaherpesvirus 3 [10]; in series [11]; in the series with Influenza B virus; in series [12]; in the series with Human alphaherpesvirus 2 [13]; with Sindbis virus) was inactive. In addition, the outcome with Human alphaherpesvirus 2 [14] and in the series on Influenza A virus [15] was inactive. Further, the EC50 with Human betaherpesvirus 5 [1] and in the series on Human betaherpesvirus 5 [16] was > 100 µM each time. Also, in series [8], the MCC was > 100 µM.
Take `Nc1nc(O)c2ncn(COC(CO)CO)c2n1` [GANCICLOVIR]: the EC50 in the series on Human betaherpesvirus 5 [1] was 8.3 µM. For the same compound, in series [8], the MCC was found to be 394 µM. Further, the CC50 in the series on HEL is 200 µM.
Take `O=c1ccn(CCCCOc2ccc(Br)cc2)c(=O)[nH]1`: the outcome (in the series with Punta Toro virus; in the series on Human alphaherpesvirus 3 [2]; in the series on Human respirovirus 3; in series [3]; in series [4]; in the series with Human alphaherpesvirus 1 [5]) was inactive. In addition, the result (in the series on Vaccinia virus; in the series with Human alphaherpesvirus 1 [6]; in [7]; in the series with Influenza A virus [9]; in the series with Coxsackievirus B4; with Feline coronavirus) was inactive. In addition, the outcome (in the series on Human alphaherpesvirus 3 [10]; in series [11]; with Influenza B virus; in series [12]; in the series on Human alphaherpesvirus 2 [13]; in the series on Sindbis virus) was inactive. Moreover, the outcome in the series on Human alphaherpesvirus 2 [14] and in the series with Influenza A virus [15] was inactive. For the same compound, the EC50 with Human betaherpesvirus 5 [1] and in the series on Human betaherpesvirus 5 [16] was > 20 µM in each case. Besides, in series [8], the MCC stood at 100 µM.
